Published values collected from several papers.
Compare with care: the assays were run in different laboratories.
Target: Insulin-like growth factor 1 receptor (IGF1R, Homo sapiens, UniProt P08069)

SMILES	effect on	method	tested at	remaining binding
Cc1cnc(Nc2ccc(C(=O)N3CCC(N4CCCC4)CC3)cc2)nc1-c1cc2ccccc2s1	binding	competition with immobilised ligand	1 µM	45%
COc1cnc(Nc2cccc(S(N)(=O)=O)c2)nc1N1CCN(c2ccccc2)C(=O)C1	binding	competition with immobilised ligand	1 µM	100%
C[C@@H]1CN(c2ccc3ncc(-c4ccc5[nH]nc(C6CC6)c5c4)n3n2)C[C@H](C)O1	binding	competition with immobilised ligand	50 nM	99%
CN1CCN(c2cnc3c(C4CCN(C(=O)c5ccc(OC(F)(F)F)cc5N)CC4)ncnc3c2)CC1	cell-free assay	competition with immobilised ligand	1 µM	100%
CN(C)c1nccc(-c2cnn3ncccc23)n1	binding		1 µM	100%
O=C(Nc1c[nH]nc1C(=O)NC1CCNCC1)c1cc(F)cc(F)c1	binding	competition with immobilised ligand	1 µM	100%
NS(=O)(=O)c1cc(NC(=O)Cc2ccccc2)ccc1Oc1cccc(Cl)c1	cell-free assay	competition with immobilised ligand	1 µM	100%
CC(C)(C)c1ccc(-c2nc(CBr)nn2-c2cccc(O)c2)cc1	cell-free assay	competition with immobilised ligand	10 µM	95%
O=C(NCCCN1CCOCC1)c1ccc(Nc2nccc(-c3cc4ccccc4s3)n2)cc1	binding	competition with immobilised ligand	1 µM	100%
N[C@H]1CCN(c2nccc(-c3cnn4ncccc34)n2)C1	binding		1 µM	81%
Cc1cc(NC(=O)c2cccc(S(F)(F)(F)(F)F)c2)cc(-n2ccn3nc(-c4cccnc4)cc23)c1	cell-free assay	competition with immobilised ligand	1 µM	100%
CN(C)c1ncc(F)c(-c2cnn3ncccc23)n1	binding		1 µM	100%
O=C(NCCCN1CCOCC1)c1ccc(Nc2ncc(Cl)c(-c3ccc(Cl)s3)n2)cc1	binding	competition with immobilised ligand	1 µM	44%
COc1cnc(Nc2cccc(S(N)(=O)=O)c2)nc1N1CCN(c2ccccc2)CC1	binding	competition with immobilised ligand	1 µM	100%
CO[C@@H](C)c1c(Nc2ccc([C@H](N(C)C(=O)C3CCS(=O)(=O)CC3)C(F)(F)F)cc2)cnc2cc(Cl)nn12	cell-free assay	competition with immobilised ligand	1 µM	100%
CN(CCCC(F)(F)F)c1nccc(-c2cnn3ncccc23)n1	binding		1 µM	100%
Cn1nc(C(=O)NCc2ccc(C(=O)O)cc2)cc1-c1ccc2[nH]ccc2c1	cell-free assay	competition with immobilised ligand	0.1 µM	91%
N#Cc1ccccc1CSc1nnc2c(n1)[nH]c1ccccc12	binding	competition with immobilised ligand	10 µM	91%
C[C@@H]1CCN(c2nccc(-c3cnn4ncccc34)n2)C1	binding		1 µM	53%
CCOCCn1cc(C(=O)Nc2ccc(-n3nc(-c4cccnc4)cc3C(F)(F)F)cn2)ccc1=O	cell-free assay	competition with immobilised ligand	1 µM	96%
F[C@@H]1CCN(c2nccc(-c3cnn4ncccc34)n2)C1	binding		1 µM	89%
COc1ccc2c(c1)O[C@@H](c1ccc(OC)c(OC)c1)C[C@H]2NC(=O)C1(c2ccc3c(c2)OC(F)(F)O3)CC1	cell-free assay	competition with immobilised ligand	1 µM	90%
CCN1CCN(Cc2ccc(C(=O)Nc3ccc(C)c(Oc4ccc5c(c4)CC(=O)N5)c3)cc2C(F)(F)F)CC1	binding	competition with immobilised ligand	1 µM	100%
O=C1NC(c2ccccn2)Sc2ccccc21 (stereo not shown)	cell-free assay	competition with immobilised ligand	1 µM	80%
COc1ncc2cc3ccccc3nc2c1C#N	cell-free assay	competition with immobilised ligand	5 µM	86%
